The record followed here is ChEMBL document CHEMBL4118126, “An orally available, brain-penetrant CAMKK2 inhibitor reduces food intake in rodent model” (Bioorg Med Chem Lett, 2018).

Structures are written as SMILES. Converted amounts (≈) assume the structure as drawn.

The target in data set [1] is Calcium/calmodulin-dependent protein kinase kinase 2 (Mus musculus, UniProt Q8C078). Briefly: Inhibition of CAMKK2 in mouse N39 cells assessed as decrease in AMPKalpha phosphorylation at T172 preincubated for 80 mins followed by […] addition by ELISA. The class given is cell-based. An outline of the steps:
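Mouse N39 cells seeded ~1000 cells/well, cultured overnight at 37°C, 5% CO2, then exposed to compound in DMSO for 80 min before ionomycin stimulation ([…] as added). Cells were lysed in extraction buffer for 30 min on ice, then diluted into ice-cold lysis buffer containing protease and phosphatase inhibitors for MSD read-out.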

For data set [2], the target named is Calcium/calmodulin-dependent protein kinase kinase 2 (Homo sapiens, UniProt Q96RR4). Briefly: Inhibition of full-length human GST-tagged CAMKK2 using 5FAM-AKPKGNKDYHLQTCCGSLAYRRR-amide as substrate preincubated for 30 mins followed by substrate addition measured after 120 mins by fluorescence polarization assay.
Calcium/calmodulin-dependent protein kinase kinase 2 (Homo sapiens, UniProt Q96RR4), sequence (Q96RR4 whole entry): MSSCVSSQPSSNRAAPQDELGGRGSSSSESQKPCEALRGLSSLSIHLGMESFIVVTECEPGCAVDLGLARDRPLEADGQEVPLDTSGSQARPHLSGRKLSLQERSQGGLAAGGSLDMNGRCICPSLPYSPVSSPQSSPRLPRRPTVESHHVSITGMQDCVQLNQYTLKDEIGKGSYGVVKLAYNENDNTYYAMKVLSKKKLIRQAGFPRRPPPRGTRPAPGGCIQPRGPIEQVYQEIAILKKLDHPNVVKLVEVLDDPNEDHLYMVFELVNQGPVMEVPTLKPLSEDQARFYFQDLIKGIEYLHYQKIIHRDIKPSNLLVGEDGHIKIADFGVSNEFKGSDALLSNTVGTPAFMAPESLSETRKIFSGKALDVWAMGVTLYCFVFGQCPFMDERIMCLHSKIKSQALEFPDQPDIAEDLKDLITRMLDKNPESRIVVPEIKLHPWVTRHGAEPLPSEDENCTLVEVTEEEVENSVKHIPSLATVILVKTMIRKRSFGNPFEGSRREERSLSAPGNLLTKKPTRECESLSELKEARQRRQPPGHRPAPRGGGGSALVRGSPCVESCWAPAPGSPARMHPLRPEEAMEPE
The nature of data set [3]: Cmax in CD rat at 30 mg/kg, po. The class given is ADME, organism-based. Also on record: dose 30 mg/kg, route oral. Particulars: in vivo.
Data set [4] deals with T1, Inhibitor of nuclear factor kappa-B kinase subunit alpha (Homo sapiens, UniProt O15111).
T1 sequence (O15111 whole entry): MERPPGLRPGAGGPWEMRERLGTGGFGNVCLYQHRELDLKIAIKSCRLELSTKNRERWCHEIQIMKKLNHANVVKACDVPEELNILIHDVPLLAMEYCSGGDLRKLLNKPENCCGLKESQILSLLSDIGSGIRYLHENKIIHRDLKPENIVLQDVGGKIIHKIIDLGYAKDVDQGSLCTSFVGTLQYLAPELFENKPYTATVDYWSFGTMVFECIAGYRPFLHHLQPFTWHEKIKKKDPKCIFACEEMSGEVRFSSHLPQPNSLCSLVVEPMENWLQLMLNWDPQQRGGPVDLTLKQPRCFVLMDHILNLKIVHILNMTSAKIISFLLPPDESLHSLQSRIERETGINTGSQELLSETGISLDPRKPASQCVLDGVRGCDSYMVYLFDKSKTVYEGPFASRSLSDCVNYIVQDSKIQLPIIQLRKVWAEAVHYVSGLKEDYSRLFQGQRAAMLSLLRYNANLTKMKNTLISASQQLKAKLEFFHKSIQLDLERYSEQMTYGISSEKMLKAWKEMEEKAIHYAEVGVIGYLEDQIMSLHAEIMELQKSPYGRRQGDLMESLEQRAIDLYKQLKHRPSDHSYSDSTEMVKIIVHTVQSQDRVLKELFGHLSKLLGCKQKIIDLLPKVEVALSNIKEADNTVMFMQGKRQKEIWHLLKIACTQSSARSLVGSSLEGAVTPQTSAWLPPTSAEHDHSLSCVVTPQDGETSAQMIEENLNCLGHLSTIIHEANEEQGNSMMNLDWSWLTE
Briefly: Inhibition of IKK1 (unknown origin).

Data set [5] can be described thus: Solubility of the compound in pH 7.4 phosphate buffer saline after 1 hr by chemiluminescence nitrogen detection method. The data set is classed as physicochemical. As to conditions: phosphate buffered saline. In outline:
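Kinetic solubility: 10 mM DMSO stock diluted 1:20 into 10 mM phosphate-buffered saline pH 7.4, equilibrated 1 h at RT, filtered, and filtrate quantified by calibrated flow-injection chemiluminescent nitrogen detection.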

The target in another data set is Insulin receptor (Homo sapiens, UniProt P06213). Briefly: Inhibition of INSR (unknown origin).
Insulin receptor, sequence (P06213 28-758 limits assumed): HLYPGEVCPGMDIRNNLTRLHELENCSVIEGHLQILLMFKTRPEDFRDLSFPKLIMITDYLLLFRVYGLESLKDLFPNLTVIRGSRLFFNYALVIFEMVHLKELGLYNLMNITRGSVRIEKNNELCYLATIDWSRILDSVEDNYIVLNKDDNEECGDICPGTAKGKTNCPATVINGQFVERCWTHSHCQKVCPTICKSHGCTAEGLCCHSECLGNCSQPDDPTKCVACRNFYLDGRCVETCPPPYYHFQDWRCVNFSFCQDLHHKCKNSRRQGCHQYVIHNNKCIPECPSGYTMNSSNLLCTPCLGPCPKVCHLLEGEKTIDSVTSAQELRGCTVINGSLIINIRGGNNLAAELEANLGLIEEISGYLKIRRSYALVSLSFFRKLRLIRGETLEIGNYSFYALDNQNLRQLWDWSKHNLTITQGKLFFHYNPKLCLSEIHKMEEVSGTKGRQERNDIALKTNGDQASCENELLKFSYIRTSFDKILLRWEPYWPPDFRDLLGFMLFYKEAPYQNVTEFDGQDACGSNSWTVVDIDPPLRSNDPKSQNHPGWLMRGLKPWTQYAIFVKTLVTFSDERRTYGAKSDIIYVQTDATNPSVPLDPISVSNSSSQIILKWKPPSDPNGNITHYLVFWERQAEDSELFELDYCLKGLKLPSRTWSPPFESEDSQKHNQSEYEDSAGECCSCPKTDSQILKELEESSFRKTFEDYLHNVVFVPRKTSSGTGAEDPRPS
Insulin receptor, sequence (P06213 763-1382 limits assumed): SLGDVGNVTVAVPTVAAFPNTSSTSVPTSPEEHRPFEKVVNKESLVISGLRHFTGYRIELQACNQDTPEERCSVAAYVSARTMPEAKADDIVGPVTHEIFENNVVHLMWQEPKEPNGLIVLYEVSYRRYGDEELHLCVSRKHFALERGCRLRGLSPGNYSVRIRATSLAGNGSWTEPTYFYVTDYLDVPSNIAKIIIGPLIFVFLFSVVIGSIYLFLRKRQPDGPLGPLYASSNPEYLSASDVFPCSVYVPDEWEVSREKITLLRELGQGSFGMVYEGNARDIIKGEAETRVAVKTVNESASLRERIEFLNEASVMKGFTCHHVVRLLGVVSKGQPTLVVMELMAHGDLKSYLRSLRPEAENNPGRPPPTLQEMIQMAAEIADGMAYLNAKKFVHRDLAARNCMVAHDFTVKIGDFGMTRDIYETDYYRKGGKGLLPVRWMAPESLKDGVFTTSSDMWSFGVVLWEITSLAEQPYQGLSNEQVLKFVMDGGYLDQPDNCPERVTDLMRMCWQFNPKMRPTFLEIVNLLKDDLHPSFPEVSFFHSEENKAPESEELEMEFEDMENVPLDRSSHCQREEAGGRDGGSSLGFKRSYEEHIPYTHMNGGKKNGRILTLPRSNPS
Data set [6] is described as follows: Ratio of drug level in brain to plasma in CD rat at 30 mg/kg, po. The class given is ADME, organism-based. As to conditions: read-out: BPR.
In data set [7] the test system is Rattus norvegicus. Put plainly: Reduction of food intake in Sprague-Dawley rat at 30 mg/kg, po administered 1 hr measured for 4 hrs. The data set is classed as ADME, organism-based. Particulars: in vivo.
Data set [8] deals with T2, Discoidin domain-containing receptor 2 (Homo sapiens, UniProt Q16832).
T2 sequence (Q16832 whole entry): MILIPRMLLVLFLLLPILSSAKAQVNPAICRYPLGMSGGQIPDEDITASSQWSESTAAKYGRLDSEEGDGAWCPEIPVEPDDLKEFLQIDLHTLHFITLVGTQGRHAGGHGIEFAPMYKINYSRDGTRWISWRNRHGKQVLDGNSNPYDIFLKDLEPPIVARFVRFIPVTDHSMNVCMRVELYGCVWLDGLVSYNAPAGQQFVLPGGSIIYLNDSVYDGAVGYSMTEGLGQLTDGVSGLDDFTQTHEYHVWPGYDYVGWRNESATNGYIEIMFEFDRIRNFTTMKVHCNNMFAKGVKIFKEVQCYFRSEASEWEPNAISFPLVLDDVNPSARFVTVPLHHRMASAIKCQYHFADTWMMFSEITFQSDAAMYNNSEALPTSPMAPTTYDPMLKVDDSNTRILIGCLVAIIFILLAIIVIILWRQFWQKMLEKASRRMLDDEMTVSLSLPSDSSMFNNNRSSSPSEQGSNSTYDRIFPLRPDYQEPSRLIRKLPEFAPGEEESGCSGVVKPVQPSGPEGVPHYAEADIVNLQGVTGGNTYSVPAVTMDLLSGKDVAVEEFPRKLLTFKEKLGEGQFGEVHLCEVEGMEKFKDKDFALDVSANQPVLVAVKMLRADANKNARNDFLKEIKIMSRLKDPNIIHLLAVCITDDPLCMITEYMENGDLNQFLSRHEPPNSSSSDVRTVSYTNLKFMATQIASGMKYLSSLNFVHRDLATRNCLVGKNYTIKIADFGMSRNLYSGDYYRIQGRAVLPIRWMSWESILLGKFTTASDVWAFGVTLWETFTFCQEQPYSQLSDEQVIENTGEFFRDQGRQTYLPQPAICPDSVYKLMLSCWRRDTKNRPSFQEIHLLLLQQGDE
Put plainly: Inhibition of DDR2 (unknown origin).

Data set [9] concerns the target Mitogen-activated protein kinase 8 (Homo sapiens, UniProt P45983). Put plainly: Inhibition of JNK1 (unknown origin).
Data set [10] concerns Rattus norvegicus. Briefly: Inhibition of ghrelin-induced food intake in Sprague-Dawley rat at 30 mg/kg, po administered 1 hr followed by ghrelin addition measured for 4 hrs relative to control. The class given is functional.
A further data set addresses T3, Aurora kinase A (Homo sapiens, UniProt O14965).
T3 sequence (O14965 whole entry): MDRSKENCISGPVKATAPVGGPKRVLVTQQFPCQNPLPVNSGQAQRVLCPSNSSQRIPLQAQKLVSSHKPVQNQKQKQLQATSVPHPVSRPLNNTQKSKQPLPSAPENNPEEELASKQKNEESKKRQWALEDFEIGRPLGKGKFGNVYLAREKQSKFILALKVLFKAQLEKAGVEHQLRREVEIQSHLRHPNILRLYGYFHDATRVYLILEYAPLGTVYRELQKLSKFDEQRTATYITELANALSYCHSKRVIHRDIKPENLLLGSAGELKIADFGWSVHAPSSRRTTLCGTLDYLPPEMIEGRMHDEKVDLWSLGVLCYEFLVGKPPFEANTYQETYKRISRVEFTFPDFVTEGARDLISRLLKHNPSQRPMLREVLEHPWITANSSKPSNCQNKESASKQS
Put plainly: Inhibition of aurora A (unknown origin).

A short description of data set [11]: Cmax in CD rat at 10 mg/kg, po. Particulars: in vivo. The class given is ADME, organism-based. Also on record: dose 10 mg/kg, route oral.
Data set [12] can be described thus: Ratio of drug level in brain to plasma in CD rat at 10 mg/kg, po. The class given is ADME, organism-based. As to conditions: read-out: BPR.

Mitogen-activated protein kinase 8, sequence (P45983 whole entry): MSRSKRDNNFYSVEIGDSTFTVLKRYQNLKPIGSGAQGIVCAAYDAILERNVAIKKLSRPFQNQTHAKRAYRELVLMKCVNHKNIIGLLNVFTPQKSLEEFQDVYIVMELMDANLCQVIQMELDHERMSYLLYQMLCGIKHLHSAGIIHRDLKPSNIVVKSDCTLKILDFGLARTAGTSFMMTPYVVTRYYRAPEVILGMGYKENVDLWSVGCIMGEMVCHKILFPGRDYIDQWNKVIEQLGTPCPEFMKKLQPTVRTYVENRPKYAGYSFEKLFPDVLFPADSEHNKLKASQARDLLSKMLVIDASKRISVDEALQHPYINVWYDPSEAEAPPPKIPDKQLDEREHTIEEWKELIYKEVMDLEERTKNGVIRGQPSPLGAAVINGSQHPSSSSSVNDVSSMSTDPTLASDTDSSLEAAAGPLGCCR
Calcium/calmodulin-dependent protein kinase kinase 2 (Mus musculus, UniProt Q8C078), sequence (Q8C078 whole entry): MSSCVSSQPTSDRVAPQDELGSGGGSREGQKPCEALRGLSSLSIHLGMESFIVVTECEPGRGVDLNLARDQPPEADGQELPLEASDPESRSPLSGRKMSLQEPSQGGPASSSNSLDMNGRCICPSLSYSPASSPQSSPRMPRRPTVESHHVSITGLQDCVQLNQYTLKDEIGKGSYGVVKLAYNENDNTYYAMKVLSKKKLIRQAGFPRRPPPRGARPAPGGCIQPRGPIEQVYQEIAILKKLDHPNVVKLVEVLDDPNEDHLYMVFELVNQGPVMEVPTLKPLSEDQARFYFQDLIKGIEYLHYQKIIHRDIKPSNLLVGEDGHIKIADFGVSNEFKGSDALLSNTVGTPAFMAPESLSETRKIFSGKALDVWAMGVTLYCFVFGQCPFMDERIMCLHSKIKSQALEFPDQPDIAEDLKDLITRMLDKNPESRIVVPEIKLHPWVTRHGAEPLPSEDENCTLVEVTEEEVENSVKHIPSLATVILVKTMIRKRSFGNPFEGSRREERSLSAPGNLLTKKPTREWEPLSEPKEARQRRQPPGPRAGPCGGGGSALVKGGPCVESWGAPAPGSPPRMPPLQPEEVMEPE

Take `Cc1cc(OCCN2CCOCC2)ccc1-c1cc2c(-c3ccc(C#N)c(C(C)C)c3)ccnc2[nH]1`: the IC50 was 501 nM in data set [1]; 6.31 nM in data set [2]; > 25100 nM in data set [4]; > 10000 nM on Insulin receptor (read-out: IC50); > 10000 nM at Insulin receptor (read-out: pIC50 (converted)); > 10000 nM in [8]. Further, the IC50 (in data set [9]; on Aurora kinase A) was > 10000 nM in each case. In data set [3], this compound returned a Cmax of 964 ng/mL. The solubility at 1 h in [5] was < 1 µM. Further, the Kp in [6] was 0.9. Moreover, the Activity result in the data set on Rattus norvegicus [7] is recorded as “Non-Toxic”. Besides, in the data set with Rattus norvegicus [10], testing at 30 mg/kg gave an inhibition in vivo of 40%.
`COc1ccccc1-c1cc2c(-c3ccc(C(N)=O)c(C4CCCC4)c3)ccnc2[nH]1` came in with a Cmax in data set [11] of 35 ng/mL. Further, the Kp in data set [12] turned out to be 3.2. Moreover, the IC50 was 100 nM in [1]; 2 nM in [2]; 2510 nM in data set [4]; 794 nM at Insulin receptor (read-out: pIC50 (converted)); 2000 nM in [9]. Moreover, the solubility at 1 h in data set [5] is 7 µM (≈ 2.88 µg/mL).
